The source made the active and inactive calls. No cut-off for these calls is given here.
Tests used:
CCRF-CEM = assay: Cytotoxicity against human CCRF-CEM cells after 72 hrs by XTT assay; assay type: functional, cell-based
Summary of the method: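 CCRF-CEM T-ALL cells incubated with compound for 72 h. XTT with phenazine methosulfate then added for 6 h at 37 °C, absorbance read at 450 and 630 nm. IC50 from six or seven concentrations by median-effect analysis; mean ± STDEV, n = 3.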

[1] = Cytotoxicity against human CL141T cells after 72 hrs by Alamar blue assay; assay type: functional, cell-based
Summary of the method: (§1)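 Cells exposed to compound for 72 h, then Alamar blue added with a further 10−12 h at 37 °C and a spectrophotometric read. IC50 from six or seven concentrations by median-effect analysis; mean ± STDEV, n = 3. CL141T is a line derived from a patient lung tumor passaged as a SCID mouse xenograft.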

HCT-116 = assay: Cytotoxicity against human HCT116 cells after 72 hrs by Alamar blue assay; assay type: functional, cell-based; settings: HCT-116, 72 h; summary of the method: as §1
PC-3 = assay: Cytotoxicity against human PC3 cells after 72 hrs by Alamar blue assay; assay type: functional, cell-based; settings: PC-3, 72 h; summary of the method: as §1
[2] = Cytotoxicity against human OECM1 cells after 72 hrs by Alamar blue assay; assay type: functional, cell-based; settings: OECM1, 72 h; summary of the method: as §1
MX1 = assay: Cytotoxicity against human MX1 cells after 72 hrs by SRB assay; assay type: functional, cell-based; settings: MX1, 72 h
[3] = Cytotoxicity against human H460 cells after 72 hrs by Alamar blue assay; assay type: functional, cell-based; settings: NCI-H460, 72 h; summary of the method: as §1
HT-29 = assay: Cytotoxicity against human HT-29 cells after 72 hrs by Alamar blue assay; assay type: functional, cell-based; settings: HT-29, 72 h; summary of the method: as §1
A549 = assay: Cytotoxicity against human A549 cells after 72 hrs by Alamar blue assay; assay type: functional, cell-based; settings: A549, 72 h; summary of the method: as §1
MES-SA = assay: Resistance factor, ratio of IC50 for human MES-SA/Dx5 cells to IC50 for human MES-SA cells; assay type: functional
[4] = Cytotoxicity against human MES-SA cells after 72 hrs by Presto Blue assay; assay type: functional, cell-based
Summary of the method: (§2)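 MES-SA and doxorubicin-resistant MES-SA/dx5 cells exposed for 72 h, then PrestoBlue added for 3 h at 37 °C, absorbance read at 570 and 600 nm. IC50 by median-effect analysis of six or seven concentrations; mean ± STDEV of three to six independent experiments.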

[5] = Cytotoxicity against human MES-SA/Dx5 cells after 72 hrs by Presto Blue assay; assay type: functional, cell-based; settings: MES-SA/Dx5, 72 h; summary of the method: as §2
KB = assay: Cytotoxicity against human KB cells after 72 hrs by Alamar blue assay
[6] = Cytotoxicity against human KB-VIN10 cells after 72 hrs by Alamar blue assay; settings: KB-VIN10, 72 h
[7] = Resistance factor, ratio of IC50 for human KB-VIN10 cells to IC50 for human KB cells; assay type: functional
Escherichia coli = assay: Induction of Escherichia coli pEGFP-N1 DNA interstrand cross-linking at 1 to 10 uM after 2 hrs by alkaline agarose gel shift assay
Summary of the method: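 Plasmid pEGFP-N1 DNA (1500 ng) incubated with compound at 1, 5 and 10 μM in 3 mM NaCl/1 mM sodium phosphate pH 7.4/1 mM EDTA, 2 h at 37 °C. DNA then BamHI-linearized, EtOH-precipitated, denatured in 0.5 N NaOH/10 mM EDTA, run on 0.8% alkaline agarose at 4 °C (18 V, 22 h), stained with ethidium bromide.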

[8] = Cytotoxicity against human HEL299 cells; assay type: cell-based; settings: HEL 299

Structure (SMILES) | IC50 (CCRF-CEM) | IC50 [1] | IC50 (HCT-116) | IC50 (PC-3) | IC50 [2] | also measured
Cn1c2c(c3ccccc31)Cc1c(CO)c(CO)c(-c3ccccc3)n1C2 | 1.17 µM | – | – | – | – | –
CCNC(=O)OCc1c(COC(=O)NCC)c(-c2ccc(Cl)cc2)n2c1Cc1c(n(C)c3ccccc13)C2 | 0.35 µM | 7.88 µM | 1.17 µM | 4.95 µM | 9.01 µM | IC50 (MX1): 1.83 µM
CCNC(=O)OCc1c(COC(=O)NCC)c(-c2ccc(OC)c(OC)c2)n2c1Cc1c(n(C)c3ccccc13)C2 | 0.3 µM | 11.2 µM | – | 8.03 µM | 5.29 µM | –
COc1ccc(-c2c(COC(=O)NC(C)C)c(COC(=O)NC(C)C)c3n2Cc2c(c4ccccc4n2C)C3)cc1OC | 0.3 µM | – | – | – | – | –
CCNC(=O)OCc1c(COC(=O)NCC)c(-c2cc(OC)c(OC)c(OC)c2)n2c1Cc1c(n(C)c3ccccc13)C2 | 0.62 µM | – | – | – | – | –
Cc1c(COC(=O)NC(C)C)c(COC(=O)NC(C)C)c2n1Cc1c(c3ccccc3n1Cc1ccccc1)C2 | 0.1 µM | 4.66 µM | 3.92 µM | 4.18 µM | 4.2 µM | IC50 [3]: 7.26 µM
COc1ccc(-c2c(CO)c(CO)c3n2Cc2c(c4ccccc4n2C)C3)cc1 | 1.3 µM | – | – | – | – | –
Cn1c2c(c3ccccc31)Cc1c(CO)c(CO)c(-c3ccc(F)c(Cl)c3)n1C2 | 14.4 µM | – | – | – | – | –
CC(C)NC(=O)OCc1c(COC(=O)NC(C)C)c(-c2ccccc2)n2c1Cc1c(n(C)c3ccccc13)C2 | 0.13 µM | 9.6 µM | – | 7.84 µM | 4.87 µM | IC50 [3]: 4.72 µM
CCNC(=O)OCc1c(COC(=O)NCC)c2n(c1C)Cc1c(c3ccccc3n1Cc1ccccc1)C2 | 0.14 µM | – | 3.84 µM | 5.05 µM | 5.42 µM | IC50 [3]: 8.31 µM
COc1ccc(-c2c(COC(=O)NC(C)C)c(COC(=O)NC(C)C)c3n2Cc2c(c4ccccc4n2C)C3)cc1 | 0.12 µM | 4 µM | 5.93 µM | 6.84 µM | 4.17 µM | IC50 [3]: 9.52 µM
CC(C)NC(=O)OCc1c(COC(=O)NC(C)C)c(-c2ccc(F)c(Cl)c2)n2c1Cc1c(n(C)c3ccccc13)C2 | 1.91 µM | – | – | – | – | –
CCNC(=O)OCc1c(COC(=O)NCC)c(-c2ccccc2)n2c1Cc1c(n(C)c3ccccc13)C2 | 0.23 µM | 10.5 µM | – | 9.13 µM | 5.19 µM | –
CCNC(=O)OCc1c(COC(=O)NCC)c2n(c1CC)Cc1c(c3ccccc3n1C)C2 | 0.16 µM | 2.85 µM | 1.8 µM | 5 µM | 3.9 µM | –
CCNC(=O)OCc1c(COC(=O)NCC)c(-c2ccc(F)c(Cl)c2)n2c1Cc1c(n(C)c3ccccc13)C2 | 1.8 µM | – | – | – | – | –
COc1cc(-c2c(COC(=O)NC(C)C)c(COC(=O)NC(C)C)c3n2Cc2c(c4ccccc4n2C)C3)cc(OC)c1OC | 0.95 µM | – | – | – | – | –
Cc1c(COC(=O)NC(C)C)c(COC(=O)NC(C)C)c2n1Cc1c(c3ccccc3n1C)C2 | 0.03 µM | 2.43 µM | 1.26 µM | 3.03 µM | 1.45 µM | IC50 (HT-29): 10.8 µM; IC50 (MX1): 0.25 µM; IC50 (A549): 3.81 µM

Structure (SMILES) | IC50 (CCRF-CEM) | IC50 [1] | IC50 (HCT-116) | IC50 (PC-3) | IC50 [2] | also measured
COc1cccc2c1C(=O)c1c(O)c3c(c(O)c1C2=O)C[C@@](O)(C(=O)CO)C[C@@H]3O[C@H]1C[C@H](N)[C@H](O)[C@H](C)O1 [DOXORUBICIN] | – | – | – | – | – | Ratio IC50 (MES-SA): 60.52; IC50 [4]: 0.038 µM; IC50 [5]: 2.3 µM
Cn1c2c(c3ccccc31)Cc1c(CO)c(CO)c(-c3ccc(F)cc3)n1C2 | 1.46 µM | – | – | – | – | –
Cn1c2c(c3ccccc31)Cc1c(CO)c(CO)c(-c3ccc(Cl)cc3)n1C2 | 4.58 µM | 23.8 µM | 17.5 µM | 12.9 µM | 17.2 µM | IC50 (MX1): 11.3 µM
CCNC(=O)OCc1c(COC(=O)NCC)c(-c2ccc(F)cc2)n2c1Cc1c(n(C)c3ccccc13)C2 | 0.39 µM | 12.4 µM | – | 14.6 µM | 8.6 µM | –
CCc1c(COC(=O)NC(C)C)c(COC(=O)NC(C)C)c2n1Cc1c(c3ccccc3n1C)C2 | 0.16 µM | 2.66 µM | 2.22 µM | 2.1 µM | 2.02 µM | –
CC[C@]1(O)C[C@H]2CN(CCc3c([nH]c4ccccc34)[C@@](C(=O)OC)(c3cc4c(cc3OC)N(C=O)[C@H]3[C@@](O)(C(=O)OC)[C@H](OC(C)=O)[C@]5(CC)C=CCN6CC[C@]43[C@@H]65)C2)C1 [VINCRISTINE] | – | – | – | – | – | IC50 (KB): 0.00211 µM; IC50 [6]: 0.303 µM; Ratio IC50 [7]: 143.7
CCn1c2c(c3ccccc31)Cc1c(COC(=O)NC(C)C)c(COC(=O)NC(C)C)c(C)n1C2 | 0.14 µM | 1.88 µM | 2.2 µM | 3.28 µM | 2.27 µM | IC50 (HT-29): 6.36 µM; IC50 (A549): 2.64 µM
Cn1c2c(c3ccccc31)Cc1c(CO)c(CO)c(-c3ccc(F)c(F)c3)n1C2 | 7.94 µM | – | – | – | – | –
COc1cc(-c2c(CO)c(CO)c3n2Cc2c(c4ccccc4n2C)C3)cc(OC)c1OC | 4.45 µM | – | – | – | – | –
CC(C)NC(=O)OCc1c(COC(=O)NC(C)C)c(-c2ccc(Cl)cc2)n2c1Cc1c(n(C)c3ccccc13)C2 | 0.44 µM | 14 µM | 9.28 µM | 13.1 µM | 12.7 µM | IC50 (MX1): 12.4 µM
CCNC(=O)OCc1c(COC(=O)NCC)c(-c2ccc(OC)cc2)n2c1Cc1c(n(C)c3ccccc13)C2 | 0.1 µM | 8.13 µM | 7.1 µM | 8.3 µM | 6.15 µM | –
CCNC(=O)OCc1c(COC(=O)NCC)c2n(c1C)Cc1c(c3ccccc3n1CC)C2 | 0.14 µM | 1.4 µM | 3.22 µM | 4.61 µM | 4.9 µM | Activity (Escherichia coli): Active; IC50 [3]: 5.14 µM
Cc1c(CO)c(CO)c2n1Cc1c(c3ccccc3n1Cc1ccccc1)C2 | 0.29 µM | 2.76 µM | – | 4.52 µM | 4.17 µM | –
CCNC(=O)OCc1c(COC(=O)NCC)c(-c2ccc(F)c(F)c2)n2c1Cc1c(n(C)c3ccccc13)C2 | 0.13 µM | 9.61 µM | – | 6.76 µM | 14.4 µM | IC50 [3]: 18.9 µM
CCc1c(CO)c(CO)c2n1Cc1c(c3ccccc3n1C)C2 | 0.2 µM | 1.32 µM | – | 3.32 µM | 2.11 µM | IC50 [8]: 4.24 µM; Ratio IC50 (MES-SA): 0.61; IC50 [4]: 0.77 µM; IC50 (KB): 1.97 µM; IC50 [6]: 1.56 µM; IC50 (HT-29): 8.56 µM; IC50 [5]: 0.47 µM; Ratio IC50 [7]: 0.79; IC50 (A549): 3.15 µM
COc1ccc(-c2c(CO)c(CO)c3n2Cc2c(c4ccccc4n2C)C3)cc1OC | 0.96 µM | 33.1 µM | – | 37.9 µM | 37.2 µM | –
CC(C)NC(=O)OCc1c(COC(=O)NC(C)C)c(-c2ccc(F)c(F)c2)n2c1Cc1c(n(C)c3ccccc13)C2 | 0.44 µM | 18.3 µM | – | 34.2 µM | 15.2 µM | –
